Data taken from ChEMBL document CHEMBL4680074, “Structure and Property Guided Design in the Identification of PRMT5 Tool Compound EPZ015666” (ACS Med Chem Lett, 2016).

How the values were obtained:
PRMT5/MEP50 complex = PRMT5/MEP50 complex (Homo sapiens, UniProt O14744); assay: Inhibition of human full length FLAG-tagged PRMT5/human His6-tagged MEP50 expressed in baculovirus-infected Sf9 cells assessed as reduction in tritium incorporation into peptide substrate using human Histone H4 (1 to 15 residues) and [3H]SAM as substrate preincubated with enzyme and H4 for 30 mins followed by [3H]SAM addition and measured after 120 mins by radioactive flashplate assay
PRMT5/MEP50 complex, sequence (O14744 whole entry, the tested form may be a part): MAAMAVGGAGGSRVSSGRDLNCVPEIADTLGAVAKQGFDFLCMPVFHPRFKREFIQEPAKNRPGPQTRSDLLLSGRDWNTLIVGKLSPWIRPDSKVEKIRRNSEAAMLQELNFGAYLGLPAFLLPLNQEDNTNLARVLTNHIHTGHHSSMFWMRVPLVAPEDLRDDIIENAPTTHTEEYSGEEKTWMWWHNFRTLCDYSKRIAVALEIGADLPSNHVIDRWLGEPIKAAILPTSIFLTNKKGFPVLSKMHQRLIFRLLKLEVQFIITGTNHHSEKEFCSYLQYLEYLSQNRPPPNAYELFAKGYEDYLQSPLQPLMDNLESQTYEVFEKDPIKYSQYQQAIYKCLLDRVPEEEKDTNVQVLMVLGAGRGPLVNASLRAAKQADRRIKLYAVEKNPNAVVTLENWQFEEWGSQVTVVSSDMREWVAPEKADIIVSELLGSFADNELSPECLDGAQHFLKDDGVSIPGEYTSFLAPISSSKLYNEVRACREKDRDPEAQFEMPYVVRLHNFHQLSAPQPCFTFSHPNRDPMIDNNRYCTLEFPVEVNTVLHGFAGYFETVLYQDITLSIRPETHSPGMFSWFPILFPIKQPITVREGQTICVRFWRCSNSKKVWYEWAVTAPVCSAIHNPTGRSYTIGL
PRMT5/MEP50 complex, sequence (Q9BQA1 whole entry, further chain, the tested form may be a part): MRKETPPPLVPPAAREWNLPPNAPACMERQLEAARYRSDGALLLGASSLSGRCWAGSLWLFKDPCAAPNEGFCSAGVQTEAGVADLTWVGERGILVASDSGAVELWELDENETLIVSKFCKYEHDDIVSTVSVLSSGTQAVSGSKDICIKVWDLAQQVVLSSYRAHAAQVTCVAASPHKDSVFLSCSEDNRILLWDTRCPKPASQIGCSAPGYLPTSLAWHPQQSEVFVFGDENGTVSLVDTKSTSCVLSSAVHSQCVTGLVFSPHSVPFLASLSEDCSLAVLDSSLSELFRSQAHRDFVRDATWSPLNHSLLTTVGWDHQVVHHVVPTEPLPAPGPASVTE

[1] = target: Protein arginine N-methyltransferase 5 (Homo sapiens, UniProt O14744); assay: Inhibition of PRMT5 in human Z138 cells assessed as reduction in symmetrical dimethylation of arginine containing substrate using SmD3 as substrate incubated for 4 days by In-cell western assay; assay type: cell-based
Protein arginine N-methyltransferase 5, sequence (O14744 whole entry): as the sequence (O14744 whole entry, the tested form may be a part) above

Z-138 = assay: Antiproliferative activity against human Z138 cells incubated for 5 days by cell titer-glo assay; assay type: functional, cell-based; conditions: Z-138, 120 h
[2] = Protein binding in CD-1 mouse plasma; assay type: ADME, cell-free; conditions: read-out: PPB (converted)
[3] = Time during which unbound drug concentration exceeds IC90 for inhibition of PRMT5 in human Z138 cells in CD-1 mouse at 100 mg/kg, po; assay type: organism-based; conditions: in vivo
Summary of the method: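 Male CD-1 mice received single oral doses of 10 and 100 mg/kg, and plasma concentration was profiled over time. Unbound concentration was compared with the cellular methyl-mark IC90 after correction for plasma protein binding in mouse plasma. The value is the time this unbound level stayed at or above that IC90.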

Row | Compound | IC50 (PRMT5/MEP50 complex) | IC50 [1] | fraction unbound [2] | Time [3] | IC50 (Z-138)
1 | O=C(COc1cccc2cccnc12)NC[C@H](O)CN1CCc2ccccc2C1 | 144 nM | 327 nM | – | – | 12600 nM
2 | O=C(NC[C@H](O)CN1CCc2ccccc2C1)c1cccc(NC2CCOCC2)c1 | 18 nM | 13 nM | – | – | 384 nM
3 | OC(COc1cccc(CNC2CCCC2)c1)CN1CCc2ccccc2C1 (stereo not given) | 326 nM | – | – | – | –
4 | Cn1cnc2ccc(-c3cccc(OCC(O)CN4CCc5ccccc5C4)c3)cc21 (stereo not given) | 73 nM | 435 nM | – | – | 4260 nM
5 | O=C(NC[C@H](O)CN1CCc2ccccc2C1)c1ccnc(NC2CCC2)c1 | – | – | – | – | 62 nM
6 | O=C(COc1cccc2cccnc12)NC[C@@H](O)CN1CCc2ccccc2C1 | 11 nM | 16 nM | – | – | 451 nM
7 | O=C(COc1cccc2cccnc12)NCC(O)CN1CCc2ccccc2C1 (racemic) | 23 nM | 36 nM | – | – | 428 nM
8 | O=C(NCC(O)CN1CCc2ccccc2C1)c1cccc(-c2ccccn2)c1 (racemic) | 13 nM | 37 nM | – | – | 1680 nM
9 | Cn1cnc2ccc(-c3ccnc(NCC(O)CN4CCc5ccccc5C4)c3)cc21 (stereo not given) | 33 nM | 180 nM | – | – | 2100 nM

Further lines, with some results ahead:

Row | IC50 (PRMT5/MEP50 complex) | IC50 [1] | fraction unbound [2] | Time [3] | Compound | IC50 (Z-138)
10 | 7450 nM | – | – | – | OC(COc1cccc(CNC2CCCC2)c1)CN1Cc2ccccc2C1 (stereo not given) | –
11 | 13 nM | 32 nM | – | – | O=C(NC[C@H](O)CN1CCc2ccccc2C1)c1cccc(-c2ccccn2)c1 | 890 nM
12 | > 50000 nM | – | – | – | COc1cc2c(cc1OC)CN(CC(O)COc1cccc(CNC3CCCC3)c1)CC2 (stereo not given) | –
13 | 26800 nM | – | – | – | CN(Cc1ccccc1)CC(O)COc1cccc(CNC2CCCC2)c1 (stereo not given) | –
14 | > 50000 nM | – | – | – | OC(COc1cccc(CNC2CCCC2)c1)CN1CCc2ccncc2C1 (stereo not given) | –
15 | 95 nM | 406 nM | – | – | O=C(NC[C@@H](O)CN1CCc2ccccc2C1)c1cccc(-c2ccccn2)c1 | 18700 nM
16 | – | – | 0.7 | 12 h | O=C(NC[C@H](O)CN1CCc2ccccc2C1)c1cc(NC2COC2)ncn1 | –
